Legend:
[1] = system: Leishmania donovani; assay: Antileishmanial activity against Leishmania donovani amastigotes infected in mouse J774A1 cells assessed as inhibition of parasite growth after 72 hrs by luciferase reporter gene assay; format: functional, organism-based; conditions: J774.A1, 72 h
In short: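 J774A.1 macrophages seeded at 4 × 10⁴ cells/well in RPMI-1640 with 10% fetal calf serum, 37 °C CO₂, 24 h. Stationary-phase promastigotes then added at 4 × 10⁵/well and left to convert to intracellular amastigotes. Medium replaced with compound at 0.62–40 µM for 72 h at 37 °C. Steady Glo luciferase luminescence, growth inhibition relative to untreated controls.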

[2] = Toxicity in mouse J774A1 cells; format: cell-based, J774.A1
[3] = (§1) Selectivity index, ratio of CC50 for mouse J774A1 cells to IC50 for Leishmania donovani amastigotes; format: functional, J774.A1
In short: (§2)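 Ratio of CC50 in J-774 A-1 cells to IC50 against L. donovani amastigotes.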

[4] = system: J774.A1; assay: as §1; format: functional; in short: as §2

Row | Molecule | IC50 [1] [µM] | CC50 [2] [µM] | Selectivity Index [3] | Selectivity Index [4]
1 | COC(=O)[C@H]1Cc2c([nH]c3ccccc23)[C@@H](c2ccc(C(C)C)cc2)N1C(=O)C(=O)c1c[nH]c2ccc(Br)cc12 | 3.91 | 7.77 | 1.99 | 
2 | CCc1ccc([C@@H]2c3[nH]c4ccccc4c3C[C@H](C(=O)OC)N2C(=O)C(=O)c2c[nH]c3ccccc23)cc1 | 5.17 | 163 | 31.48 | 
3 | COC(=O)[C@@H]1Cc2c([nH]c3ccccc23)[C@@H](c2ccc(Cl)cc2)N1C(=O)C(=O)c1c[nH]c2ccc(Br)cc12 | 4.02 | 7.64 | 1.9 | 
4 | CCc1ccc([C@@H]2c3[nH]c4ccccc4c3C[C@H](C(=O)OC)N2C(=O)C(=O)c2c[nH]c3ccc(Br)cc23)cc1 | 5.36 | 11.6 | 2.17 | 
5 | COC(=O)[C@@H]1Cc2c([nH]c3ccccc23)[C@H](c2ccc(C)cc2)N1C(=O)C(=O)c1c[nH]c2ccccc12 | 7.37 | 27.4 | 3.72 | 
6 | COC(=O)[C@@H]1Cc2c([nH]c3ccccc23)[C@H](c2ccc(C)cc2)N1C(=O)C(=O)c1c[nH]c2ccc(Br)cc12 | 5.18 | 10.1 | 1.95 | 
7 | COC(=O)[C@@H]1Cc2c([nH]c3ccccc23)[C@@H](c2ccc(Cl)cc2)N1C(=O)C(=O)c1c[nH]c2ccccc12 | 4.36 | 11.3 | 2.6 | 
8 | COC(=O)[C@@H]1Cc2c([nH]c3ccccc23)[C@@H](c2ccccc2Br)N1C(=O)C(=O)c1c[nH]c2ccccc12 | 3.79 | 30.1 | 7.94 | 
9 | CCc1ccc([C@H]2c3[nH]c4ccccc4c3C[C@H](C(=O)OC)N2C(=O)C(=O)c2c[nH]c3ccc(Br)cc23)cc1 | 5.86 | 9.48 | 1.62 | 
10 | COC(=O)[C@H]1Cc2c([nH]c3ccccc23)[C@@H](c2ccc(C(C)C)cc2)N1C(=O)C(=O)c1c[nH]c2ccccc12 | 6.74 | 32.6 | 4.84 | 
11 | COC(=O)[C@H]1Cc2c([nH]c3ccccc23)[C@H](c2ccc(C(C)C)cc2)N1C(=O)C(=O)c1c[nH]c2ccccc12 | 6.02 | 15.1 | 2.51 | 
12 | COC(=O)[C@@H]1Cc2c([nH]c3ccccc23)[C@@H](c2ccc(C)cc2)N1C(=O)C(=O)c1c[nH]c2ccccc12 | 6.79 | 34.4 | 5.07 | 
13 | COC(=O)[C@@H]1Cc2c([nH]c3ccccc23)[C@@H](c2ccc(C)cc2)N1C(=O)C(=O)c1c[nH]c2ccc(Br)cc12 | 4.79 | 8.83 | 1.84 | 
14 | COC(=O)[C@H]1Cc2c([nH]c3ccccc23)[C@H](c2ccc(C(C)C)cc2)N1C(=O)C(=O)c1c[nH]c2ccc(Br)cc12 | 4.44 | 9.04 | 2.04 | 
15 | sodium stibogluconate |  |  |  | 5.53
16 | CCc1ccc([C@H]2c3[nH]c4ccccc4c3C[C@H](C(=O)OC)N2C(=O)C(=O)c2c[nH]c3ccccc23)cc1 | 8.04 | 30.9 | 3.84 | 
17 | COC(=O)[C@@H]1Cc2c([nH]c3ccccc23)[C@@H](c2ccccc2Br)N1C(=O)C(=O)c1c[nH]c2ccc(Br)cc12 | 4.09 | 7.25 | 1.77 | 

From ChEMBL document CHEMBL1268822, “Synthesis and biological evaluation of indolyl glyoxylamides as a new class of antileishmanial agents” (Bioorg Med Chem Lett, 2010)
